Only some compounds are listed: those with a hit (about 1.7% of all), similar ones and a draw of the others.
MLLE-PAM2 inh – blocks PAM2 peptide binding to the PABP1 MLLE domain; P11940; GST-MLLE / FITC-PAM2 fluorescence polarization; inhibition, % at 20 µM; 360,000 tested, 0.36% active; in the data active means inhibition above about 35%, passing the limit was not always enough;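 further: plate controls were DMSO wells with GST-MLLE for no effect and wells lacking GST-MLLE protein for full effect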
Target sequence (P11940 whole entry, looked up, the tested form may be a part): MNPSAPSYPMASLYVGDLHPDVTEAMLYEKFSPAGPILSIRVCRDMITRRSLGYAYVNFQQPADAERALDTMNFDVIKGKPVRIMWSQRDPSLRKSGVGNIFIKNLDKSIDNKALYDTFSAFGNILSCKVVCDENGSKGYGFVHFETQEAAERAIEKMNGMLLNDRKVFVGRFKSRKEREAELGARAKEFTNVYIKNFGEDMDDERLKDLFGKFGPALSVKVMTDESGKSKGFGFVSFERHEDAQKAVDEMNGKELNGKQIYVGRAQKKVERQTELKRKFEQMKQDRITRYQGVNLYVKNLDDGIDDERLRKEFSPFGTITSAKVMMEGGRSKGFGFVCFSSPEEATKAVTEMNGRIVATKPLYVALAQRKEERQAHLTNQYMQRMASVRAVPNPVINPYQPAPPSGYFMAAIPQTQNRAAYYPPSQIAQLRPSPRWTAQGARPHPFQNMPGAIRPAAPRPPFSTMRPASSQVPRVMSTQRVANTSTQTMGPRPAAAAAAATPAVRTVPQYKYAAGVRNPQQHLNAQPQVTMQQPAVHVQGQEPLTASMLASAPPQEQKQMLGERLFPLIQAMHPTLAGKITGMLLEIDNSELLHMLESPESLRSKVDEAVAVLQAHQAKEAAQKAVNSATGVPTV
SKN-1 inh – inhibitors of C. elegans SKN-1. C. elegans VP596 Pgst-4::GFP/RFP ratio, acrylamide-induced, 24 h. inhibition, % at 21.8 µM. 360,000 tested, 0.49% active. AID 624304;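 active means interference check ratio from 0.5 to 1.5 plus GFP to RFP signal ratio inhibition reaching or exceeding a fixed threshold, cut at about 30% in these data, passing the limit was not always enough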
MT1-MMP act inh – MT1-MMP (human) activation inhibition | 360,000 tested, 0.061% active | AID 651647 | HT1080 RFP-PRO-GFP cells, GFP/RFP ratio fluorescence, overnight; percent of plate control window, DMSO zero | GFP/RFP ratio change, % at 20 µM | P50281;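 active means GFP/RFP ratio change of at least 30% with cell ATP level not reduced by more than half and red fluorescence within 50% of control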
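Test system: HT1080 cells expressing an RFP-PRO-GFP fluorescent reporter construct / Compound dosing: single-point 20 µM compound, 1% DMSO / Schedule: cells overnight before dosing, compound overnight, 37 °C, 5% CO2 / Evaluation: GFP/RFP fluorescence ratio / Control set: DMSO and RFP-L50D-GFP cell wells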
PABP polyA inh – PABP-poly(A) binding inhibition; AID 2014; P11940; 290,000 tested, 1% active; PABP-poly(A) RNA binding, fluorescence polarization; inhibition, % at 35 µM;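 further: calls also rest on retests at 20 µM and on dose response follow-up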
eIF4H inh – inhibitors of RNA binding by human eIF4H; inhibition, % at 35 µM; eIF4H fluorescence polarization binding assay; Q15056; 290,000 tested, 0.94% active; AID 2012;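 further: calls also rest on retests at 20 µM and on dose response follow-up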
An asterisk follows results filed as active; u = inconclusive; x = no result shown; + = active, no number. Unless noted, how the calls were made is not given here.

SMILES	MLLE-PAM2 inh	SKN-1 inh	MT1-MMP act inh	PABP polyA inh	eIF4H inh
O=C(N/N=C/c1cc(Cl)cc([N+](=O)[O-])c1O)c1cccc(S(=O)(=O)N2CCOCC2)c1	-23	20	-5	x	x
COc1cc(Nc2nc3ccccc3n3nnnc23)cc(OC)c1OC	-30	-8	-4	87*	80*
O=C(CSc1nc2sccc2c(=O)[nH]1)N1CCN(c2ccccc2)CC1	-86	19	-3	41*	62
COC(=O)N1CCCCC1c1cc(C(=O)Nc2ccccc2Cl)no1 (stereo not given)	-1	17	-3	x	x
Cc1ccc(C(=O)N2CCN(S(=O)(=O)c3ccccc3[N+](=O)[O-])CC2)o1	-9	4	0	-7	51*
CCOC(=O)C1CCCN(S(=O)(=O)c2c(C(=O)N3CCCCC3)c(C)n(C)c2C)C1 (stereo not given)	-10	0	-1	9	0
CC(C)OC(=O)CSc1nnc(SCc2cccc3ccccc23)s1	-25	32*	-2	-10	-12
Cc1cc[n+](-c2nc3ccccc3nc2C(=C=[N-])C#N)cc1	-13	-8	-6	57*	70*
O=C1CCCCC1C(O)c1ccc(Cl)cc1 (stereo not given)	x	x	x	-13	1
CCOC(=O)C1=C(O)/C(=C\c2sccc2C)N=C1C	9	15	3	+	78*
CCOC(=O)C1=C(N)n2c(s/c(=C/c3ccco3)c2=O)=C(C(=O)OC)C1c1ccco1 (stereo not given)	3	9	2	81*	83*
CC(=O)n1c2ccccc2c2c1c1ccccc1n2C	66*	-3	-22	3	6
O=C(c1ccc(F)cc1)N1CCOCC1	9	-1	-1	3	-7
Brc1ccc(C2Nc3cccc4cccc(c34)N2)cc1	-5	9	-4	x	x
COc1ccc(NC(=O)CS(=O)(=O)Cc2ccccc2)c([N+](=O)[O-])c1	-2	17	0	10	3
N#Cc1c2n(c(=S)n(-c3ccccc3)c1=O)CCCCC2	14	10	4	0	5
c1coc(C2Nc3cccc4cccc(c34)N2)c1	x	x	x	102*	110*
O=C1CC(c2ccco2)CC(O)=C1C=Nc1cc(Cl)ccc1O (stereo not given)	8	10	0	77*	92*
O=C(COC(=O)c1cccnc1)NC1CCCc2ccccc21 (stereo not given)	8	3	0	-8	78*
COc1cccc(NC(=O)Nc2nc(-c3ccc(OC)c(OC)c3)cs2)c1	20	15	-28	-1	1
CC(C)Sc1nc2ccccc2c(=O)[nH]1	2	-28	0	1	-1
Cc1cc(C)c2cc3c(ccn3C3OC[C@H](O)[C@H](O)[C@H]3O)cc2n1 (stereo not given in full)	49*	8	-6	53*	33*
O=C(CSc1ccc(-c2ccncc2)nn1)c1ccccc1	38*	-1	3	-4	-8
CC(C)Oc1ccc(C(=O)Nc2ccc(N3CCN(C(=O)c4ccco4)CC3)cc2)cc1	1	-2	10	4	0
CN(C1CCCCC1)S(=O)(=O)c1ccc(S(=O)(=O)N2CCCC2)cc1	-5	-2	4	-4	-4
SMILES	MLLE-PAM2 inh	SKN-1 inh	MT1-MMP act inh	PABP polyA inh	eIF4H inh
Cc1ccc(S(=O)(=O)Cn2nnnc2C(CC(C)C)N2CCN(C3CCCC3)CC2)cc1 (stereo not given)	4	-5	0	-8	-23
CC1=C(C(=O)c2ccccc2)C(c2cn(-c3ccccc3)nc2-c2ccc(Cl)cc2)NC(=S)N1 (stereo not given)	-79	38*	-22	0	-16
CC(=O)Nc1ccc(S(=O)(=O)NCCSc2ccccn2)cc1	-73	-4	-2	40*	60*
CC1(C)CC(=O)C/C(=N/NC(=O)c2ccc(-c3ccccc3)cc2)C1	-19	7	-1	-4	3
O=c1oc(/C=C/c2ccco2)nc2sc3c(c12)CCC3	4	14	-1	81*	73*
Nc1nc(-c2ccc3c(c2)CCO3)cs1	13	9	5	91*	0
O=C(COc1ccc(Cl)cc1)Nc1cc2c3c(c1)CC(=O)N3CCC2	1	10	-7	x	x
COC/C=C/C1=CC2=CC(=O)C(C)(OC(=O)C3CCCC3)C(=O)C2=CO1 (stereo not given)	-9	36*	3	49*	62*
CC(C)(C)CC(=O)Nc1ccc(-c2nnc3n2CCCCC3)cc1	3	-2	1	62*	78*
COc1ccc(CN2C(=O)Cc3c2nc(N)c2c(N)nc(N4CCCCC4)c(C#N)c32)cc1	x	x	x	-10	u
COc1ccccc1OCCNC(=O)c1ccc(C)o1	-2	-1	0	x	x
O=C1CC(c2ccco2)CC(O)=C1C=Nc1cc(Cl)ccc1Cl (stereo not given)	1	-1	-7	-4	104
CCOC(=O)c1c(C)oc2c1c(C(c1ccccc1)N1CCOCC1)c(O)c1ccccc12 (stereo not given)	10	15	-14	-2	-7
C=CCc1cccc(CNn2cnnc2)c1O	5	5	1	4	6
Cc1c(NC(=O)/C(C#N)=C/c2ccc(-c3ccc(Cl)c(Cl)c3)o2)c(=O)n(-c2ccccc2)n1C	-18	46*	-3	0	2
N/C(=N\OC(=O)c1cc(Cl)ccc1Cl)c1cccnc1	-5	-8	-8	-4	-19
CC1(N2CCCCC2)C(=O)c2ccccc2C1=O	10	-6	1	50*	+
Cc1c(C)n(C)c2ccc(C(=O)NCCCN3CCCCC3C)cc12 (stereo not given)	1	10	-1	-19	-6
CCOC(=O)c1[nH]cnc1C(=O)NC1CCN(C(=O)OC(C)(C)C)CC1	1	3	2	x	x
Cc1cccc(OCC(=O)Nc2ccc3c(C)cc(=O)oc3c2)c1	-21	-3	2	14*	78*
CCOc1ccc(NCC(=O)N/N=C/C=C/c2ccccc2)cc1	-22	13	1	1	-1
COCCn1c(C)cc(C(=O)CSc2ccc3ccccc3n2)c1C	11	-1	-10	69*	62*
c1ccc(NC2=NCCCCS2)cc1	-6	-4	1	2	108*
OCCN1CCN(c2ncnc3c2ncn3[C@H]2CN(Cc3cccnc3)C[C@@H](CO)O2)CC1	-5	4	6	x	x
COC(=O)C1=C(N)Oc2cc(C)n(CC3CCCO3)c(=O)c2C1c1ccc(Cl)c(Cl)c1 (stereo not given)	-11	33*	3	-3	-1
SMILES	MLLE-PAM2 inh	SKN-1 inh	MT1-MMP act inh	PABP polyA inh	eIF4H inh
COC(=O)c1ccc(COn2c(=O)c(C)[n+]([O-])c3ccccc32)cc1	2	44*	-162	-4	2
CCCS(=O)(=O)N1CCCC(C(=O)NCc2cccnc2)C1 (stereo not given)	-8	5	3	-3	0
Cc1ccc(S(=O)(=O)N2CCc3c2cc([N+](=O)[O-])cc3[N+](=O)[O-])cc1	18	-4	3	-3	-10
CSc1nsc(SCc2ccc(F)cc2)n1	13	60*	0	0	3
COc1ccc(S(=O)(=O)N2CCCCC2)cc1NC(=O)CSc1nnc(C2CC2)n1C	-5	8	3	x	x
Cc1ccc(CC(=O)NNC(=O)c2ccncc2)cc1C	57*	-4	2	x	x
CN(C)S(=O)(=O)c1cccc(-c2nn(-c3ccccc3)cc2/C=C(\C#N)c2nc3ccccc3[nH]2)c1	-26	11	-11	5	-7

Screening data from PubChem.
